Measured values reported in ChEMBL document CHEMBL5136969, “A niclosamide-tobramycin hybrid adjuvant potentiates cefiderocol against P. aeruginosa” (2021).
In brackets after ≈: the same amount, converted by molar mass. Activity calls are given as the source filed them.

What was measured:
Enterococcus faecalis = assay: Antibacterial activity against Enterococcus faecalis ATCC 29212 assessed as reduction in bacterial growth after 18 hrs by microbroth dilution method; format: functional
In short: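 CLSI microbroth dilution in MHB. Overnight cultures were adjusted to 0.5 McFarland in saline, diluted 1:50, and inoculated at about 5 × 10^5 CFU/mL. Agents were 2-fold serially diluted and incubated 18 h at 37 °C. MIC is the lowest concentration without visible turbidity, confirmed by absorbance at 590 nm. Medium with and without cells served as controls.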

Acinetobacter baumannii [1] = assay: Potentiation of cefiderocol-induced antibiotic activity against Acinetobacter baumannii ATCC 17978 assessed as MIC fold reduction at 8 ug/ml after 18 hrs by microbroth dilution method; format: functional; conditions: dose 8 µg/ml
In short: (§1)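 Initial screen in MHB using a fixed 8 μg mL−1 of adjuvant combined with each antibiotic under 2-fold dilution. Broth microdilution used about 5 × 10^5 CFU/mL at 37 °C for 18 h, with visible turbidity read and confirmed at 590 nm. Fold-potentiation = antibiotic MIC alone ÷ antibiotic MIC with adjuvant.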

Acinetobacter baumannii [2] = assay: Potentiation of colistin-induced antibiotic activity against Acinetobacter baumannii ATCC 17978 assessed as MIC fold reduction at 8 ug/ml after 18 hrs by microbroth dilution method; format: functional; conditions: dose 8 µg/ml
In short: (§2)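 Adjuvant held at a fixed 8 μg/mL while the antibiotic was 2-fold serially diluted in Mueller-Hinton broth (MHB), per CLSI microbroth dilution. Overnight cultures were adjusted in saline to 0.5 McFarland, then diluted 1:50 in MHB to about 5 × 10^5 CFU/mL final, and incubated 18 h at 37 °C. MIC was the lowest concentration with no visible turbidity, confirmed at 590 nm. Fold potentiation = MIC alone / MIC with adjuvant.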

Pseudomonas aeruginosa [3] = assay: Antibacterial activity against MDR clinical isolate Pseudomonas aeruginosa PA262 assessed as reduction in bacterial growth after 18 hrs by microbroth dilution method; format: functional
In short: (§3)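 CLSI broth microdilution. Overnight cultures were adjusted in saline to 0.5 McFarland, diluted 1:50 in Mueller-Hinton broth (MHB), and inoculated at about 5 × 10^5 CFU/mL. Agents were 2-fold serially diluted in MHB, mixed 1:1 with inoculum, and held at 37 °C for 18 h. MIC was the lowest concentration with no visible turbidity, confirmed at 590 nm.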

Pseudomonas aeruginosa [4] = assay: Antibacterial activity against colistin-resistant clinical isolate Pseudomonas aeruginosa PA91433 assessed as reduction in bacterial growth after 18 hrs by microbroth dilution method; format: functional
In short: (§4)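 Broth microdilution per CLSI in Mueller-Hinton broth (MHB). Overnight cultures were adjusted to 0.5 McFarland in saline, diluted 1:50 in MHB, and added at about 5 × 10^5 CFU/mL final to equal volumes of 2-fold serial dilutions of agent. Incubation was 18 h at 37 °C. MIC was the lowest concentration with no visible turbidity, confirmed by absorbance at 590 nm.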

Pseudomonas aeruginosa [5] = assay: Potentiation of colistin-induced antibiotic activity against Pseudomonas aeruginosa PAO1 assessed as MIC fold reduction at 8 ug/ml after 18 hrs by microbroth dilution method; format: functional; conditions: dose 8 µg/ml; in short: as §2
Pseudomonas aeruginosa [6] = assay: Potentiation of rifampicin-induced antibiotic activity against Pseudomonas aeruginosa PAO1 assessed as MIC fold reduction at 8 ug/ml after 18 hrs by microbroth dilution method; format: functional; conditions: dose 8 µg/ml
Escherichia coli [7] = assay: Antibacterial activity against Escherichia coli ATCC 25922 assessed as reduction in bacterial growth after 18 hrs in presence of cefiderocol by microbroth dilution method; format: functional
In short: (§5)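 Checkerboard in Mueller-Hinton broth: cefiderocol 2-fold diluted on one axis, adjuvant 2-fold on the other. Overnight cultures were adjusted to 0.5 McFarland in saline, diluted 1:50 in MHB, and inoculated at about 5 × 10^5 CFU/mL. Incubation was 18 h at 37 °C. Turbidity was read visually and confirmed at 590 nm. FIC index = FIC of antibiotic + FIC of adjuvant; ≤0.5 synergy, >4 antagonism.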

[8] = tested on: Staphylococcus epidermidis; assay: Antibacterial activity against methicillin-resistant Staphylococcus epidermidis 61589 assessed as reduction in bacterial growth after 18 hrs by microbroth dilution method; format: functional; in short: as §4
Pseudomonas aeruginosa [9] = assay: Potentiation of cefiderocol-induced antibiotic activity against MDR clinical isolate Pseudomonas aeruginosa PA259 assessed as MIC fold reduction at 8 ug/ml after 18 hrs by microbroth dilution method; conditions: dose 8 µg/ml
Klebsiella pneumoniae [10] = assay: Antibacterial activity against Klebsiella pneumoniae KP113250 assessed as potentiation of cefiderocol antibacterial activity by measuring FIC after 18 hrs by microbroth dilution method; format: functional; in short: as §5
Escherichia coli [11] = assay: Potentiation of chloamphenicol-induced antibiotic activity against Escherichia coli ATCC 25922 assessed as MIC fold reduction at 8 ug/ml after 18 hrs by microbroth dilution method; format: functional; conditions: dose 8 µg/ml; in short: as §2
Acinetobacter baumannii [12] = assay: Potentiation of cefotaxime-induced antibiotic activity against Acinetobacter baumannii ATCC 17978 assessed as MIC fold reduction at 8 ug/ml after 18 hrs by microbroth dilution method; format: functional; conditions: dose 8 µg/ml; in short: as §1
Pseudomonas aeruginosa [13] = assay: Potentiation of moxifloxacin-induced antibiotic activity against Pseudomonas aeruginosa PA264 assessed as MIC fold reduction in ID-CAMHB condition at 8 ug/ml after 18 hrs by microbroth dilution method; format: functional, organism-based; conditions: dose 8.0 µg/ml
Pseudomonas aeruginosa [14] = assay: Potentiation of cefotaxime-induced antibiotic activity against Pseudomonas aeruginosa PAO1 assessed as MIC fold reduction at 8 ug/ml after 18 hrs by microbroth dilution method; format: functional; conditions: dose 8 µg/ml; in short: as §2
Pseudomonas aeruginosa [15] = assay: Antibacterial activity against colistin-resistant clinical isolate Pseudomonas aeruginosa PA114228 assessed as reduction in bacterial growth after 18 hrs in presence of cefiderocol by microbroth dilution method; format: functional
In short: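 Checkerboard in MHB (iron-replete, not iron-depleted CAMHB). Cefiderocol was 2-fold serially diluted along one axis and the adjuvant along the other. Inoculum was 0.5 McFarland diluted 1:50, about 5 × 10^5 CFU/mL final. Incubation was 18 h at 37 °C, with turbidity read visually and confirmed at 590 nm. FIC was the MIC in combination over the MIC alone for each agent, and the FIC index was their sum. Cut-offs were ≤0.5 synergy, >0.5–4 additive, >4 antagonism.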

Escherichia coli [16] = assay: Potentiation of cotrimoxazole-induced antibiotic activity against Escherichia coli ATCC 25922 assessed as MIC fold reduction at 8 ug/ml after 18 hrs by microbroth dilution method; format: functional; conditions: dose 8 µg/ml; in short: as §2
Pseudomonas aeruginosa [17] = assay: Antibacterial activity against MDR clinical isolate Pseudomonas aeruginosa PA101885 assessed as potentiation of cefiderocol antibacterial activity by measuring FIC index after 18 hrs by microbroth dilution method; format: functional
In short: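 Checkerboard in MHB. Cefiderocol was 2-fold serially diluted along one axis and the adjuvant along the other. Inoculum was prepared from 0.5 McFarland saline suspensions diluted 1:50 in MHB, giving about 5 × 10^5 CFU/mL final. Plates ran 18 h at 37 °C, with turbidity confirmed at 590 nm. FIC = combination MIC ÷ MIC alone for each agent, and FIC index = sum of both. Interpretation: ≤0.5 synergy, >0.5–4 additive, >4 antagonism.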

Klebsiella pneumoniae [18] = assay: Antibacterial activity against Klebsiella pneumoniae KP113254 assessed as reduction in bacterial growth after 18 hrs by microbroth dilution method; format: functional; in short: as §3
Pseudomonas aeruginosa [19] = assay: Potentiation of moxifloxacin-induced antibiotic activity against Pseudomonas aeruginosa PAO1 assessed as MIC fold reduction at 8 ug/ml after 18 hrs by microbroth dilution method; format: functional; conditions: dose 8 µg/ml
Pseudomonas aeruginosa [20] = assay: Potentiation of vancomycin-induced antibiotic activity against Pseudomonas aeruginosa PAO1 assessed as MIC fold reduction at 8 ug/ml after 18 hrs by microbroth dilution method; format: functional; conditions: dose 8 µg/ml

## NC[C@H]1O[C@H](O[C@H]2[C@H](OCCCCc3cn(-c4ccc(NC(=O)c5cc(Cl)ccc5O)cc4)nn3)[C@@H](O[C@H]3O[C@H](CO)[C@@H](O)[C@H](N)[C@H]3O)[C@H](N)C[C@@H]2N)[C@H](N)C[C@@H]1O
Enterococcus faecalis
  MIC: > 128 µg/mL
Acinetobacter baumannii [1]
  fold change (FC): 4
Acinetobacter baumannii [2]
  fold change (FC): 4
Pseudomonas aeruginosa [3]
  MIC: > 128 µg/mL
Pseudomonas aeruginosa [4]
  MIC: > 128 µg/mL
Pseudomonas aeruginosa [5]
  fold change (FC): 4
Pseudomonas aeruginosa [6]
  fold change (FC): 4
Escherichia coli [7]
  MIC: 0.25 µg/mL
[8]
  MIC: 128 µg/mL (≈ 153 µM)
Pseudomonas aeruginosa [9]
  fold change (FC): 32
Klebsiella pneumoniae [10]
  FIC: 0.25
Escherichia coli [11]
  fold change (FC): 4
Acinetobacter baumannii [12]
  fold change (FC): 4
Pseudomonas aeruginosa [13]
  Activity: Active
Pseudomonas aeruginosa [14]
  fold change (FC): 4
Pseudomonas aeruginosa [15]
  MIC: 16 µg/mL
Escherichia coli [16]
  fold change (FC): 4
Pseudomonas aeruginosa [17]
  FIC: 0.017
Klebsiella pneumoniae [18]
  MIC: > 128 µg/mL
Pseudomonas aeruginosa [19]
  fold change (FC): 4
Pseudomonas aeruginosa [20]
  fold change (FC): 4
